Shown are actives, neighbours in structure and some others; about 2% of the full set was active somewhere.
RAD52 inh: inhibitors of human RAD52 DNA annealing; recombinant RAD52 DNA annealing, FRET fluorescence; 0.46% of 360,000 active; AID 651710; inhibition, % at 18.7 µM; P43351;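 active means every replicate showing at least 50% inhibition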
Xi reactivation: X-chromosome reactivation activator | activation, % at 7.58 µM | 0.055% of 360,000 active | XiGFP mouse fibroblasts, % GFP-positive cells imaging, 3 d; cells co-treated with 5-aza-dC sensitizer; scaled so ellipticine positive control = 100%;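 active means mean normalized replicate activation at least 10% and every replicate at or above 10%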;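 further: 0% = median of on-plate neutral control wells and 100% = ellipticine 6 µM median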
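Assay system – SV40-immortalized XiGFP fibroblast cells, line 68-5-11 · Buffer or medium – DMEM supplemented with 5-aza-dC as sensitizing agent · Dosing – one concentration, pinned · Benchmarks – positive control ellipticine, 6 µM final · Times – 3 days compound exposure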
RAD54 inh: inhibitors of human RAD54 branch migration. Q92698. RAD54 Holliday junction branch migration, FAM/BHQ fluorescence. inhibition, % at 10.4 µM. 0.14% of 360,000 active;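 active means mean normalized replicate activity at least 40 and at least half of replicates scoring 40 or more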;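 further: 0% = median of neutral control wells and 100% = median of positive control wells; inhibitors cause a drop in the FAM fluorescence signal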
Target sequence (Q92698 whole entry, looked up): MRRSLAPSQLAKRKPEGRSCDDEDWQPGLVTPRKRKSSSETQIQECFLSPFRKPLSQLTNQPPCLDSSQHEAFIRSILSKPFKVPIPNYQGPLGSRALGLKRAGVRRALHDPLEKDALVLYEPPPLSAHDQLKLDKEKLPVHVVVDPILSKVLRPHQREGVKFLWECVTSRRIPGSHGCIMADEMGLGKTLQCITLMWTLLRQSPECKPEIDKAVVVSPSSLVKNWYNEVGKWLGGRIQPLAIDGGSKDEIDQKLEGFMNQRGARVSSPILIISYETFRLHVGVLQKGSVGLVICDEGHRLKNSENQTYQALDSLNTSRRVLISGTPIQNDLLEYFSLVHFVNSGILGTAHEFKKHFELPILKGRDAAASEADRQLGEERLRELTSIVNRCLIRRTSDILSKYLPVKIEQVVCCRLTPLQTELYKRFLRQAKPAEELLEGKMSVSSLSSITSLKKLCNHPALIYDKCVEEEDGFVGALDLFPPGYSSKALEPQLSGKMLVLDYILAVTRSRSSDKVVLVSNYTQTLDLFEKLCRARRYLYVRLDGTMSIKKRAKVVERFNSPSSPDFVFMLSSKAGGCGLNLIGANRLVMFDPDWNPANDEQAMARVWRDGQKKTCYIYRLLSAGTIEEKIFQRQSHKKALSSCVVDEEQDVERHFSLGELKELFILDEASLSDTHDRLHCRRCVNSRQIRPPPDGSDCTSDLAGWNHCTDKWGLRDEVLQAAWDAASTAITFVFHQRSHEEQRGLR
PglD DTNB: PglD (C. jejuni) enzyme inhibition | purified PglD enzyme, DTNB colorimetric CoA detection | inhibition, % at 12.5 µM | 0.098% of 360,000 active | AID 602405; in the data active means inhibition above about 16%, passing the limit was not always enough
E-sel inducer: induces E-selectin expression in human endothelial cells | P16581 | HUVEC E-selectin immunofluorescence imaging; normalized: neutral wells 0, TNF-alpha wells 100 | activation, % at 7.58 µM | 0.37% of 260,000 active | AID 686992;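 active means mean E-selectin-positive cell signal at least 10% of the positive control, reached in at least 60% of replicates, without over 20% cell loss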
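Assay system: HUVEC primary endothelial cells. Input: 3,000 HUVEC seeded per well. Doses: one compound dose added by pin transfer. Read-out basis: % PE-positive cells. Benchmarks: TNF-alpha high, DMSO low. Detection: immunofluorescence imaging. Buffer or medium: EGM-2, gelatin.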
Ecoli rRNA inh: inhibitors of bacterial rRNA selective over humanized ribosomes; E. coli WT GFP vs humanized-ribosome RFP mutants, fluorescence, 24 h; stronger effect = lower value; DMSO median 0, no signal -100; GFP signal change (wild-type ribosome), % (test concentration not listed); 1.6% of 350,000 active; AID 720706;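 active means significant combined selectivity score with lowered wild-type GFP, culture density cut under 30%, mutant RFP and density less affected; inactive means any of these conditions unmet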
Numbers without * were called inactive.

`CC(C)OC(=O)NCCOC(=O)Nc1ccccc1Cl` gave RAD52 inh 10.7, Xi reactivation 0.0, E-sel inducer 0.1 and Ecoli rRNA inh -2.3.
For Cc1ccc(NC(=O)Cn2c(CCC(=O)O)ccc2-c2ccc(Cl)cc2)cc1 the results were RAD52 inh -37.2, Xi reactivation 0.0, RAD54 inh -5.8, PglD DTNB -5.7 and Ecoli rRNA inh -24.8*.
Screening Cc1ccc(NC(=O)COC(=O)c2ccccc2Cl)cc1S(=O)(=O)N(C)C returned RAD52 inh -13.5, Xi reactivation -0.1, E-sel inducer -0.1 and Ecoli rRNA inh -33.6*.
`CC(C)Cn1c(=O)c(C(=O)Nc2ccncc2)c(O)c2ccccc21` gave RAD52 inh -23.8, Xi reactivation -0.1, RAD54 inh -15.3, PglD DTNB 0.9 and Ecoli rRNA inh -26.1*.
O=C(NCCCN1CCOCC1)c1cc2c(=O)[nH]c3ccccc3c2s1 was read as RAD52 inh -215.2, RAD54 inh 23.3, PglD DTNB -1.7 and Ecoli rRNA inh -7.6.
Screening C[C@H](CO)N1C[C@H](C)[C@@H](CN(C)S(=O)(=O)c2ccccc2)OCCCC[C@H](C)Oc2ccc(NC(=O)c3ccncc3)cc2C1=O returned RAD52 inh 1.4, Xi reactivation 0.0, RAD54 inh -3.8, PglD DTNB 1.9 and Ecoli rRNA inh -5.3.
Screening Cc1noc(C)c1S(=O)(=O)Nc1ccc2c(c1)CC(=O)N([C@H](C)CO)C[C@@H](C)[C@H](CN(C)CC1CCCCC1)O2 returned RAD52 inh 25.2, Xi reactivation 0.1, RAD54 inh 2.5, PglD DTNB -6.1, E-sel inducer 0.0 and Ecoli rRNA inh 1.5.
Screening CNC(=O)C[C@H]1CC[C@@H]2[C@H](COC[C@@H](O)CN2Cc2ccc(C(F)(F)F)cc2)O1 returned RAD52 inh -10.8, Xi reactivation 0.0, RAD54 inh 5.3, PglD DTNB -2.8, E-sel inducer -0.1 and Ecoli rRNA inh 1.5.
CCOC(=O)N1CCN(C(=O)COc2cccc3c2CCN(Cc2cccc(C)c2)C3=O)CC1 was read as RAD52 inh -1.3, Xi reactivation -0.1, E-sel inducer 0.2 and Ecoli rRNA inh -25.2*.
For CC(C)NC(=O)N(C)C[C@H]1Oc2ccc(NC(=O)C3CC3)cc2C(=O)N([C@H](C)CO)C[C@H]1C the results were RAD52 inh 8.4, Xi reactivation -0.4, RAD54 inh -0.3, PglD DTNB 1.8, E-sel inducer 4.8 and Ecoli rRNA inh -1.4.
For C[C@H](CO)N1C[C@H](C)[C@@H](CN(C)S(C)(=O)=O)Oc2ccc(NC(=O)C3CCCCC3)cc2CC1=O the results were RAD52 inh -15.6, Xi reactivation -0.1, RAD54 inh -0.9, PglD DTNB -3.0, E-sel inducer 26.9* and Ecoli rRNA inh 8.7.
Screening O=C(O)CC1(CC(=O)Nc2ccc3ccccc3c2)CCCCC1 returned RAD54 inh 0.7 and PglD DTNB 5.8.
Screening CN(C)c1ccc(/C=C/c2c([N+](=O)[O-])c(=O)n(C)c(=O)n2C)cc1 returned RAD52 inh -7.5, Xi reactivation 0.1, RAD54 inh 4.8, PglD DTNB -7.6, E-sel inducer 0.0 and Ecoli rRNA inh 5.0.
For C[C@H](CO)N1C[C@H](C)[C@H](CN(C)CC2CCOCC2)Oc2ncc(C#C[C@@H](C)O)cc2C1=O the results were RAD52 inh -10.0, Xi reactivation -0.4, RAD54 inh 0.2, PglD DTNB -5.4, E-sel inducer -0.8 and Ecoli rRNA inh -0.3.
For O=C(C[n+]1cc(-c2ccc(Cl)cc2)n2c1CCC2)Nc1nc(-c2ccccc2)cs1 the results were RAD52 inh 8.8, Xi reactivation 0.0 and Ecoli rRNA inh -44.4*.
Screening COc1ccc(C(=O)OCC(=O)c2ccc(F)cc2)cc1OC returned RAD52 inh -12.0, Xi reactivation 0.0, RAD54 inh -6.1, PglD DTNB 2.8, E-sel inducer -0.4 and Ecoli rRNA inh -22.3*.
Screening O=C(N/N=C/c1ccncc1)c1ccc(-n2cccc2)cc1 returned RAD52 inh -24.7, Xi reactivation 0.0, RAD54 inh -2.5, PglD DTNB 6.0, E-sel inducer -1.8 and Ecoli rRNA inh 4.9.
S=C(NCCc1ccccc1)N1CCc2ccccc2C1 was read as RAD52 inh -11.8, Xi reactivation 0.1 and Ecoli rRNA inh -21.9*.
O=C(NCc1nc(-c2ccc(C(F)(F)F)cc2)no1)Nc1cc(Cl)cc(Cl)c1 was read as RAD52 inh -2.5, Xi reactivation 0.2 and Ecoli rRNA inh -46.9*.
CCCN(CC(=O)Nc1ccccc1C)C(=O)c1ccc(S(=O)(=O)N2CCCCCC2)cc1 was read as RAD52 inh -12.0, Xi reactivation 0.5, RAD54 inh -6.2, PglD DTNB -1.4 and Ecoli rRNA inh -1.6.
Screening C[C@H](CO)N1C[C@H](C)[C@H](CN(C)S(=O)(=O)c2ccc(Cl)cc2)OCCCC[C@H](C)Oc2ccc(NC(=O)c3ccncc3)cc2C1=O returned RAD52 inh 27.0, Xi reactivation 0.0, RAD54 inh 0.3, PglD DTNB 1.7 and Ecoli rRNA inh -3.4.
`O=C(Nc1ccc(S(=O)(=O)N2CCCCCC2)cc1)c1[nH]ncc1[N+](=O)[O-]` gave RAD52 inh -27.3, Xi reactivation 0.0, RAD54 inh 9.6, PglD DTNB -5.9, E-sel inducer -0.2 and Ecoli rRNA inh -40.0*.
For C[C@@H]1CN([C@@H](C)CO)C(=O)c2cc(NC(=O)C3CCCCC3)ccc2O[C@H]1CN(C)Cc1ccc(C(=O)O)cc1 the results were RAD52 inh -5.7, Xi reactivation 0.3, RAD54 inh 14.8, PglD DTNB 1.6 and Ecoli rRNA inh 0.9.
